This note sets out measurements from ChEMBL document CHEMBL4014346, “Lead Optimization Generates CYP11B1 Inhibitors of Pyridylmethyl Isoxazole Type with Improved Pharmacological Profile for the Treatment of Cushing's Disease” (J Med Chem, 2017).

Structures are written as SMILES.

Data set [1] in a line: Selectivity ratio of IC50 for human CYP11B2 expressed in hamster V79MZ cells to IC50 for human CYP11B1 expressed in hamster V79MZ cells. An outline of the steps: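 V79MZ cells expressing recombinant human CYP11B1 or CYP11B2, or rat CYP11B1, incubated with [1,2-³H]-11-deoxycorticosterone (100 nM) and inhibitor over a range of concentrations; ketoconazole as reference.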

Data set [2] can be described thus: Oral bioavailability in Sprague-Dawley rat at 28 mg/kg administered as single dose by HPLC-MS/MS analysis. Type of data set: ADME, organism-based. Conditions: in vivo. The essentials:
(§1)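 Female Sprague-Dawley rats (244–299 g), 2 animals, given one oral dose under 2% isoflurane as a freshly sonicated suspension in 0.5% porcine gelatin/5% mannitol in water. Tail-vein plasma precipitated with acetonitrile plus diphenhydramine internal standard, quantified by HPLC-MS/MS in duplicate. Noncompartmental analysis; Cmax and Tmax read directly from the concentration–time curve; F derived against iv dosing.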

Another data set deals with Rattus norvegicus. Briefly: Time at which plasma concentration stays above in vitro rat CYP11B1 IC50 in Sprague-Dawley rat at 28 mg/kg, po administered as single dose. The essentials: as §1
The nature of data set [3]: Cmax in Sprague-Dawley rat at 28 mg/kg, po administered as single dose by HPLC-MS/MS analysis. It counts as ADME, organism-based. Also on record: dose 28 mg/kg, route oral. Conditions: in vivo. An outline of the steps: as §1
The nature of data set [4]: AUC (0 to infinity) in Sprague-Dawley rat at 5 mg/kg, iv administered as single dose by HPLC-MS/MS analysis. Also on record: dose 5 mg/kg, route intravenous, time infinity. Conditions: in vivo. It counts as ADME, organism-based.
Data set [5] can be described thus: Tmax in Sprague-Dawley rat at 28 mg/kg, po administered as single dose by HPLC-MS/MS analysis. The conditions noted are these: in vivo. Type of data set: ADME, organism-based. The essentials: as §1
The nature of data set [6]: Volume of distribution at steady state in Sprague-Dawley rat at 5 mg/kg, iv administered as single dose by HPLC-MS/MS analysis. It counts as ADME, organism-based. The conditions noted are these: in vivo, read-out: Vdss. The essentials:
(§2)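 Female Sprague-Dawley rats (244–299 g), 2 animals; single iv dose in PEG300/ethanol/water (60/10/30), under 2% isoflurane anesthesia. Tail-vein blood taken into sodium citrate, plasma spun down, precipitated with acetonitrile containing diphenhydramine internal standard, analysed by HPLC-MS/MS with duplicate injections. Mean parameters from noncompartmental analysis.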

A short description of data set [7]: Half life in Sprague-Dawley rat at 28 mg/kg, po administered as single dose by HPLC-MS/MS analysis. Type of data set: ADME, organism-based. The conditions noted are these: in vivo. The essentials:
as §1

The next data set has as its system Plasma. The experiment in a line: Plasma concentration in Sprague-Dawley rat at 28 mg/kg, po administered as single dose by HPLC-MS/MS analysis. It counts as ADME, organism-based. Conditions: in vivo. An outline of the steps: as §1
Data set [8] is described as follows: AUC (0 to infinity) in Sprague-Dawley rat at 28 mg/kg, po administered as single dose by HPLC-MS/MS analysis. It counts as ADME, organism-based. Also on record: dose 28 mg/kg, route oral, time infinity. The conditions noted are these: in vivo.
Data set [9] can be described thus: Half life in Sprague-Dawley rat at 5 mg/kg, iv administered as single dose by HPLC-MS/MS analysis. It counts as ADME, organism-based. Conditions: in vivo. An outline of the steps:
as §2

Data set [10] in a line: Clearance in Sprague-Dawley rat at 5 mg/kg, iv administered as single dose by HPLC-MS/MS analysis. The conditions noted are these: in vivo. Type of data set: ADME, organism-based. The essentials:
as §2

`Cc1cncc(Cc2cc(-c3ccccc3)no2)c1`: the “Ratio IC50” value in data set [1] is 16.

For the compound `COc1cncc(Cc2cc(-c3ccccc3)no2)c1`, the bioavailability in data set [2] is 50%. Moreover, the Time result in the data set on Rattus norvegicus is “<=7 hr”. Moreover, the Cmax in [3] stood at 6.4 µM. Moreover, the AUC(0-inf) in data set [4] came out at 3680 ng·h/mL; in data set [8], 10200 ng·h/mL. The Tmax in data set [5] is 2.5 h. The Vd in [6] was found to be 3.1 L/kg. Moreover, the results for the half-life in data set [7] and in data set [9] were 3.3 h and 4.8 h, respectively. The same compound had a concentration in the data set on Plasma of 4.11 µM. In data set [10], this compound showed a clearance of 22.6 mL/min/kg.

As a reminder, the bioavailability is the share of a dose that reaches the circulation, judged against a reference dose that is usually intravenous. Read a high bioavailability as much systemic uptake. The term Cmax denotes the maximum level reached in the sampled fluid or tissue. What is called AUC(0-inf) is the area under the concentration-time curve extrapolated to infinity. By Tmax is commonly meant the time from dosing to the highest level. What is called half-life is how long it takes for the measured level to halve. Lower therefore signals rapid decline. Broadly, the clearance is the rate of elimination divided by the concentration.
